Reference: ChEMBL document CHEMBL4715860 (J Med Chem, 2020)
Active and inactive are the calls of the source. No cut-off for these calls is given here.

Key:
[1] = Elimination half life in C57BL/6J mouse plasma at 10 mg/kg, po administered as single dose by mass spectrometry based UHPLC analysis; format: ADME, organism-based; conditions: read-out: beta t1/2 (converted)
How it was run: (§1)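 Female C57BL/6J mice, one oral dose of 10 mg/kg in 20% Captisol; plasma and brain levels over time, n = 3 per time point (mean).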

[2] = AUC (0 to 8 hrs) in male Sprague-Dawley rat plasma at 5 mg/kg, po; format: ADME, organism-based; parameters: time < 8 hr, route oral, dose 5 mg/kg
How it was run: (§2)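 Male Sprague Dawley rats, single oral dose of 5 mg/kg. Plasma and brain concentrations measured over 8 h, n = 3, mean ± SEM; AUC0−8 computed from the time course.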

[3] = system: Mus musculus; experiment: In vivo inhibition of mTORC2 signalling pathway in C57BL/6J mouse assessed as reduction in PKB/Akt phosphorylation at Ser473 in brain at 25 mg/kg, po incubated for 30 mins by Western blot analysis; format: functional, organism-based
How it was run: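 Female C57BL/6J mice dosed at 25 mg/kg p.o.; cortex collected 30 min later and lysed. Equal protein run on SDS-PAGE and western blotted for pS6(Ser235/236), pPKB(Ser473) and α-tubulin, detected by HRP secondary antibodies and ECL. Signal expressed as % of control cortex, n = 3, mean ± SEM, unpaired t-test.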

[4] = AUC (0 to 8 hrs) in male Sprague-Dawley rat brain at 5 mg/kg, po; format: ADME, organism-based; parameters: time < 8 hr, route oral, dose 5 mg/kg; conditions: in vivo; how it was run: as §2
[5] = Tmax in C57BL/6J mouse brain at 10 mg/kg, po administered as single dose by mass spectrometry based UHPLC analysis; format: ADME, organism-based
How it was run: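 Female C57BL/6J mice dosed orally at 10 mg/kg in 20% Captisol, either once or once daily for 4 days with sampling after the last dose on day 4. Plasma and brain concentrations followed over time. Tmax taken from at least 3 time points.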

[6] = Toxicity in Balb/c nude mouse assessed as change in body weight at 100 mg/kg, po administered once daily for 14 days measured for 7 days starting from post last dose; format: organism-based; conditions: in vivo, 504 h, time 21 day
[7] = Cmax in C57BL/6J mouse plasma at 10 mg/kg, po administered once a day for 4 consecutive days by mass spectrometry based UHPLC analysis; format: ADME, organism-based; parameters: route oral, dose 10 mg/kg, time 4 day
How it was run: (§3)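 Female C57BL/6J mice given 10 mg/kg p.o. in 20% Captisol once daily for 4 consecutive days. Plasma and brain sampled after the final dose on day 4, n = 3 per time point.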

[8] = Elimination half life in C57BL/6J mouse brain at 10 mg/kg, po administered once a day for 4 consecutive days by mass spectrometry based UHPLC analysis; format: ADME, organism-based; conditions: time 4 day, read-out: beta t1/2 (converted); how it was run: as §3
[9] = system: Mus musculus; experiment: In vivo inhibition of PI3Kalpha in C57BL/6J mouse assessed as increase in plasma glucose concentration at 25 mg/kg, po measured after 8 hrs by glucoseoxidase-peroxide coupled colorimetric assay; format: functional, organism-based
How it was run: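 Female C57BL/6J mice given one oral dose (25 mg/kg); plasma insulin and glucose monitored over time, mean ± SEM.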

[10] = Metabolic stability in CD1 mouse hepatocytes assessed as parent compound remaining at 5 uM incubated for 3 hrs by LC-MS analysis; format: ADME, cell-based, Hepatocyte; conditions: read-out: Stabilty
How it was run: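 Cryopreserved primary hepatocytes in suspension (CD-1 mouse, Sprague-Dawley rat, Beagle dog, human). Compound diluted from 10 mM DMSO stock to 5 μM final. Sampled at 0, 15, 60, 90 and 180 min, protein precipitated with ACN plus internal standard, supernatant analysed by LC−MS. Run in duplicate. 7-ethoxycoumarin as positive control. Hepatocyte-free medium incubations as negative control.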

[11] = Toxicity in Balb/c nude mouse assessed as change in body weight at 150 mg/kg, po administered once daily for 14 days measured for 7 days starting from post last dose; format: organism-based; conditions: in vivo, 504 h, time 21 day
[12] = Elimination half life in C57BL/6J mouse plasma at 10 mg/kg, po administered once a day for 4 consecutive days by mass spectrometry based UHPLC analysis; format: ADME, organism-based; conditions: time 4 day, read-out: beta t1/2 (converted); how it was run: as §3
[13] = AUC (0 to 8 hrs) in C57BL/6J mouse brain at 10 mg/kg, po administered once a day for 4 consecutive days by mass spectrometry based UHPLC analysis; format: ADME, organism-based; parameters: route oral, time 4 day, dose 10 mg/kg; how it was run: as §3
[14] = system: Mus musculus; experiment: In vivo inhibition of mTORC1 signalling in C57BL/6J mouse assessed as reduction in RPS6 phosphorylation at S235/236 residue in brain at 25 mg/kg, po measured after 8 hrs by Western blot analysis; format: functional, organism-based
How it was run: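 Time course in female C57BL/6J mice after 25 mg/kg p.o.: cortex taken at set time points and western blotted for pS6 and pPKB. Signals quantified against α-tubulin as % of control cortex; n = 3 per time point and n = 9 controls. Brain compound level measured in the same mice.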

[15] = Tmax in C57BL/6J mouse plasma at 25 mg/kg, po administered as single dose by mass spectrometry based UHPLC analysis; format: ADME, organism-based
How it was run: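 Female C57BL/6J mice given a single oral dose of 25 mg/kg. Plasma and brain levels followed over time (n = 3 per time point, mean). Tmax is the time of maximal concentration.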

[16] = AUC (0 to 8 hrs) in C57BL/6J mouse plasma at 25 mg/kg, po administered as single dose by mass spectrometry based UHPLC analysis; format: ADME, organism-based; parameters: time < 8 hr, route oral, dose 25 mg/kg
How it was run: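 One oral dose of 25 mg/kg to female C57BL/6J mice. Plasma and brain concentrations followed over time, n = 3 per time point (mean).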

[17] = Clearance in C57BL/6J mouse plasma at 10 mg/kg, po administered as single dose by mass spectrometry based UHPLC analysis; format: ADME, organism-based; how it was run: as §1
[18] = Intrinsic clearance in human hepatocytes assessed per million cells at 5 uM incubated for 3 hrs by LC-MS analysis; format: ADME, cell-based, Hepatocyte; conditions: read-out: CLH
How it was run: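 Cryopreserved primary hepatocytes in suspension from CD-1 mouse, Sprague-Dawley rat, Beagle dog and human. Compound at 5 μM final (from 10 mM DMSO stock). Samples taken at 0, 15, 60, 90 and 180 min and quenched with ACN plus internal standard. Parent quantified by LC-MS. Hepatocyte-free medium incubations served as negative control; 7-ethoxycoumarin as positive control. Duplicate; CLint per 10^6 cells and t1/2.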

[19] = Toxicity in Tsc1-GFAP knockout Balb/c mouse assessed as change in body weight at 50 mg/kg, po bid; format: organism-based; conditions: in vivo
How it was run: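 Tsc1GFAPCKO mice dosed orally from P21 at 10, 25, 50 mg/kg or 50 mg/kg bid. Body weight tracked during the survival study; mean ± SEM.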

C[C@@H]1COCCN1c1nc(-c2cnc(N)cc2C(F)F)nc(N2[C@H](C)COC[C@@H]2C)n1
half-life [1]: 3 h
AUC(0-t) at 8 h [2]: 2430 ng·h/mL
inhibition [3]: Active
AUC [4]: 3689 ng·h/g
Tmax [5]: 0.5 h
Activity [6]: Non-Toxic
Cmax [7]: 947 ng/mL
half-life [8]: 2.3 h
inhibition [9]: inactive
remaining at 3 h, 5 µM [10]: 48.4%
Activity [11]: Non-Toxic
half-life [12]: 2.2 h
AUC at 96 h [13]: 3050 ng·h/mL
inhibition [14]: inactive
Tmax [15]: 0.2 h
AUC(0-t) at 8 h [16]: 10300 ng·h/mL
CL/F [17]: 56.6 mL/min/kg
hepatocyte CLint at 5 µM [18]: 5.3 µL/min/1e6 cells
Activity [19]: Non-Toxic
